Legend:
[1] = Inhibition of potato 5-LOX by EIA; parameters: species or system Solanum tuberosum
Procedure, shortened: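 Potato 5-LOX activity measured with an enzyme immunoassay (LOX assay kit). Mean of two determinations; deviation from the mean <10%.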

Rattus norvegicus [2] = test: Antiinflammatory activity in rat assessed as inhibition of carrageenan-induced rat paw oedema at 0.14 mmol/kg, po after 3 hrs; format: functional
Procedure, shortened: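 Carrageenan-induced paw edema in rats. Compounds given orally, suspended in 1% aqueous methylcellulose. Test compounds dosed at 0.14 mmol, equivalent to 30 mg/kg ibuprofen. Mean ± SEM, n = 4.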

[3] = target: T1, Prostaglandin G/H synthase 2 (Homo sapiens, UniProt P35354); test: Inhibition of human recombinant COX2 by fluorescence assay
T1 sequence (P35354 whole entry): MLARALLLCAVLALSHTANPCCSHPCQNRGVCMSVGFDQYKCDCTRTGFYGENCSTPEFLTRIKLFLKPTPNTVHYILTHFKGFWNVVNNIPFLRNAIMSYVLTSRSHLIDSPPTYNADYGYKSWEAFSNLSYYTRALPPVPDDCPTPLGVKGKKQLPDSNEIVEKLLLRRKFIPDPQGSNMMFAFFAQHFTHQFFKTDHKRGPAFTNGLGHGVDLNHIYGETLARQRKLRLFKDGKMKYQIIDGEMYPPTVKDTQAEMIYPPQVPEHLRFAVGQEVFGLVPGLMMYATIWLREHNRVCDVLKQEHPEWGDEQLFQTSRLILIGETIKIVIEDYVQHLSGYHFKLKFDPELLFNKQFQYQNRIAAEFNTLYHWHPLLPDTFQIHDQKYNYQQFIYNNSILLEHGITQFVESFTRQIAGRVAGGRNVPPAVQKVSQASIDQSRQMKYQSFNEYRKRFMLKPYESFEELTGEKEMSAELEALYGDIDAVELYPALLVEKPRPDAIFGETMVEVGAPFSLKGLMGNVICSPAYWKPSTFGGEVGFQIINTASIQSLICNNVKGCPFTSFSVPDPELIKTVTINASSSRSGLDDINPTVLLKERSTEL

Rattus norvegicus [4] = test: Ulcerogenic activity in rat assessed as ulcer index at 0.14 mmol/kg, po after 6 hrs; format: toxicity, organism-based; conditions: in vivo
Procedure, shortened: (§1)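 Rats fasted 24 h (water allowed), then dosed orally with 0.14 mmol/kg in 1.0 mL 1% methylcellulose; vehicle controls given. Euthanized by CO2 at 6 h. Stomachs opened along the greater curvature, rinsed, and ulcers measured under magnifier lenses. UI = summed ulcer length (mm) per stomach averaged over 4 rats; mean ± SEM; one-way ANOVA with Holm–Sidak.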

Rattus norvegicus [5] = test: Antiinflammatory activity in rat assessed as inhibition of carrageenan-induced rat paw oedema at 30 mg/kg, po after 3 hrs; format: functional
Procedure, shortened: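 Carrageenan-induced paw edema in rats. Compounds given orally, suspended in 1% aqueous methylcellulose. Test compounds dosed at 0.14 mmol, equivalent to 30 mg/kg ibuprofen. […] Mean ± SEM, n = 4.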

Rattus norvegicus [6] = test: Ulcerogenic activity in rat assessed as ulcer index at 30 mg/kg, po after 6 hrs; format: toxicity, organism-based; parameters: dose 30 mg/kg, route oral; conditions: in vivo; procedure, shortened: as §1

Structure (SMILES) | IC50 [1] [µM] | IC50 [3] [µM] | UI (Rattus norvegicus [4]) [mm] | also measured
CCn1c(Cn2nc(Cc3ccc([N+](=O)[O-])cc3)c3onc(C)c3c2=O)n[nH]c1=S | 14.8 | 9.2 | 0 | inhibition in vivo at 140 µmol/kg (Rattus norvegicus [2]): 38%
O=C(O)/C=C/c1ccc(O)c(O)c1 [CAFFEIC ACID] | 4 |  |  | 
CCn1c(Cn2nc(Cc3ccc(OC)cc3)c3onc(C)c3c2=O)n[nH]c1=S | 8.6 | 2.2 |  | 
Cc1noc2c(Cc3ccc([N+](=O)[O-])cc3)nn(Cc3n[nH]c(=S)n3C)c(=O)c12 |  |  | 0.25 | 
CCNc1nnc(Cn2nc(Cc3ccccc3)c3onc(C)c3c2=O)s1 | 72.8 | > 100 |  | 
CC(C)Cc1ccc(C(C)C(=O)O)cc1 (stereo not drawn) [IBUPROFEN] |  |  |  | inhibition in vivo at 30 mg/kg (Rattus norvegicus [5]): 18.5%; UI (Rattus norvegicus [6]): 7 mm
CNc1nnc(Cn2nc(Cc3ccc([N+](=O)[O-])cc3)c3onc(C)c3c2=O)s1 |  |  | 0.75 | 
Cc1noc2c(Cc3ccccc3)nn(Cc3nnc(Nc4ccccc4)s3)c(=O)c12 |  |  | 0.5 | 
Cc1noc2c(Cc3ccc([N+](=O)[O-])cc3)nn(Cc3n[nH]c(=S)n3-c3ccccc3)c(=O)c12 | 16.5 | > 100 |  | 
CC(c1cc2ccccc2s1)N(O)C(N)=O (stereo not drawn) [ZILEUTON] | 1.1 |  |  | 
Cc1noc2c(Cc3ccccc3)nn(Cc3n[nH]c(=S)n3-c3ccccc3)c(=O)c12 | 45.1 | > 100 |  | 
COc1ccc(Cc2nn(Cc3n[nH]c(=S)n3-c3ccccc3)c(=O)c3c(C)noc23)cc1 |  |  | 0 | 
COc1ccc(Cc2nn(Cc3nnc(Nc4ccccc4)s3)c(=O)c3c(C)noc23)cc1 | 46.2 | > 100 |  | 
COc1ccc(Cc2nn(Cc3n[nH]c(=S)n3C)c(=O)c3c(C)noc23)cc1 |  |  | 0.25 | 

From ChEMBL document CHEMBL2016541, “Synthesis and biological evaluation of isoxazolo[4,5-d]pyridazin-4-(5H)-one analogues as potent anti-inflammatory agents” (Bioorg Med Chem, 2012)
